For assay [1], the system named is Klebsiella pneumoniae. The assay can be described thus: Bacteriostatic activity against Klebsiella pneumoniae isolate KPC 359 in immunocompromized mouse thigh infection model at 2 g after 24 hrs. The format is functional, organism-based. To be noted: Thigh muscle. An outline of the steps: (§1)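 Neutropenic murine thigh model. Cyclophosphamide 150 and 100 mg/kg i.p. at 4 and 1 days pre-inoculation. Uranyl nitrate 5 mg/kg i.p. at day −3 for renal impairment. Each thigh injected i.m. with ~10⁶ CFU/ml, 0.1 ml. At 2 h, s.c. doripenem regimens simulating human fT>MIC for 1 or 2 g q8h 4-h infusion; saline controls. Thighs plated at 24 h; Δlog₁₀ CFU vs 0-h controls; stasis <1 log change.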

Assay [2] concerns Klebsiella pneumoniae. The assay can be described thus: Antimicrobial activity against Klebsiella pneumoniae isolate KPC 359 in immunocompetent mouse thigh infection model assessed as reduction in bacterial load in mouse thigh at 2 g after 24 hrs. Format: functional, Thigh muscle. In outline:
(§2)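 Immunocompetent ICR mouse thigh model. Uranyl nitrate 5 mg/kg i.p. on day −3, no cyclophosphamide. Thighs inoculated i.m. with ~10⁸ CFU. From 2 h, s.c. doripenem regimens simulating human 1 or 2 g q8h 4-h infusions, given as three 8-h intervals; saline controls. Thighs homogenized in saline and plated at 24 h; change in log₁₀ CFU relative to 0-h untreated mice.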

A short description of assay [3]: fT>MIC in Klebsiella pneumoniae isolate KPC 357 infected in human at 1 g administered as 4 hrs infusion every 8 hrs. Format: functional.
Assay [4] relates to Klebsiella pneumoniae. The assay can be described thus: Antimicrobial activity against Klebsiella pneumoniae isolate KPC 356 in immunocompetent mouse thigh infection model assessed as reduction in bacterial load in mouse thigh at 1 g after 24 hrs. The format is functional, Thigh muscle. In outline: as §2
A short description of assay [5]: fT>MIC in Klebsiella pneumoniae isolate KPC 361 infected in human at 2 g administered as 4 hrs infusion every 8 hrs. Format: functional.
Assay [6] can be described thus: fT>MIC in Klebsiella pneumoniae isolate KPC 356 infected in human at 1 g administered as 4 hrs infusion every 8 hrs. The format is functional.
Assay [7] deals with Klebsiella pneumoniae. The assay can be described thus: Antimicrobial activity against Klebsiella pneumoniae isolate KPC 354 by Etest. Format: functional. An outline of the steps: (§3)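 Etest on each clinical isolate, run in triplicate and read per the manufacturer's instructions; the modal MIC is reported. Quality control strain P. aeruginosa ATCC 27853. Isolates stored at −80°C in double-strength skim milk and subcultured twice on Trypticase soy agar with 5% sheep blood at 35°C before testing.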

The subject of assay [8] is Klebsiella pneumoniae. The assay can be described thus: Antimicrobial activity against Klebsiella pneumoniae isolate KPC 353 in immunocompromized mouse thigh infection model assessed as decrease in bacterial density in mouse thigh at 1 g after 24 hrs. Format: functional, Thigh muscle. In outline: as §1
A short description of assay [9]: fT>MIC in Klebsiella pneumoniae isolate KPC 359 infected in human at 2 g administered as 4 hrs infusion every 8 hrs. The format is functional.
Assay [10] concerns Klebsiella pneumoniae. The assay can be described thus: Antimicrobial activity against Klebsiella pneumoniae isolate KPC 353 by broth microdilution method. Format: functional. An outline of the steps:
(§4)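 MIC by CLSI broth microdilution, triplicate determinations, modal value reported. QC strain P. aeruginosa 27853. Isolates kept frozen at −80°C in skim milk and subcultured twice on blood agar (TSA + 5% sheep blood) at 35°C before use.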

The subject of assay [11] is Klebsiella pneumoniae. The assay can be described thus: Antimicrobial activity against Klebsiella pneumoniae isolate KPC 354 in immunocompetent mouse thigh infection model assessed as reduction in bacterial load in mouse thigh at 2 g after 24 hrs. Format: functional, Thigh muscle. An outline of the steps:
as §2

For assay [12], the system named is Klebsiella pneumoniae. The assay can be described thus: Antimicrobial activity against Klebsiella pneumoniae isolate KPC 361 in immunocompromized mouse thigh infection model assessed as reduction in bacterial load in mouse thigh at 2 g after 24 hrs. The format is functional, organism-based. Conditions: Thigh muscle. An outline of the steps: as §1
Assay [13] has as its system Klebsiella pneumoniae. The assay can be described thus: Antimicrobial activity against Klebsiella pneumoniae isolate KPC 360 by broth microdilution method. Format: functional. In outline: (§5)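 Clinical KPC-producing isolate, stored at −80°C in double-strength skim milk, subcultured twice on Trypticase soy agar with 5% sheep blood at 35°C. MIC by broth microdilution per CLSI methods, run in triplicate, modal MIC reported; quality control strain PSA 27853 included.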
On the technique in general: Dilution methods test growth across graded concentrations, often in twofold steps.

Assay [14] deals with Klebsiella pneumoniae. The assay can be described thus: Antimicrobial activity against Klebsiella pneumoniae isolate KPC 359 by broth microdilution method. Format: functional. In outline: as §5
The subject of assay [15] is Klebsiella pneumoniae. The assay can be described thus: Antimicrobial activity against Klebsiella pneumoniae isolate KPC 357 in immunocompromized mouse thigh infection model assessed as decrease in bacterial density in mouse thigh at 1 g after 24 hrs. The format is functional, Thigh muscle. An outline of the steps: as §1
Assay [16] deals with Klebsiella pneumoniae. The assay can be described thus: Antimicrobial activity against Klebsiella pneumoniae isolate KPC 357 by Etest. Format: functional. An outline of the steps:
as §3

Assay [17] can be described thus: fT>MIC in Klebsiella pneumoniae isolate KPC 353 infected in human at 1 g administered as 4 hrs infusion every 8 hrs. The format is functional.
Assay [18] has as its system Klebsiella pneumoniae. The assay can be described thus: Antimicrobial activity against Klebsiella pneumoniae isolate KPC 361 in immunocompromized mouse thigh infection model assessed as reduction in bacterial load in mouse thigh at 1 g after 24 hrs. The format is functional, organism-based. Conditions: Thigh muscle. In outline:
as §1

Assay [19] has as its system Klebsiella pneumoniae. The assay can be described thus: Antimicrobial activity against Klebsiella pneumoniae isolate KPC 354 in immunocompromized mouse thigh infection model assessed as decrease in bacterial density in mouse thigh at 1 g after 24 hrs. Format: functional, Thigh muscle. In outline:
as §1

Assay [20] deals with Klebsiella pneumoniae. The assay can be described thus: Antimicrobial activity against Klebsiella pneumoniae isolate KPC 356 in immunocompromized mouse thigh infection model assessed as decrease in bacterial density in mouse thigh at 1 g after 24 hrs. The format is functional, Thigh muscle. In outline: as §1
Assay [21] is described as follows: fT>MIC in Klebsiella pneumoniae isolate KPC 353 infected in human at 2 g administered as 4 hrs infusion every 8 hrs. The format is functional.
Assay [22] concerns Klebsiella pneumoniae. The assay can be described thus: Antimicrobial activity against Klebsiella pneumoniae isolate KPC 356 by Etest. Format: functional. In outline:
as §3

Assay [23] relates to Klebsiella pneumoniae. The assay can be described thus: Antimicrobial activity against Klebsiella pneumoniae isolate KPC 361 by broth microdilution method. The format is functional. An outline of the steps: as §4
In assay [24] the test system is Klebsiella pneumoniae. The assay can be described thus: Antimicrobial activity against Klebsiella pneumoniae isolate KPC 353 by Etest. Format: functional. In outline:
as §3

Assay [25] in a line: fT>MIC in Klebsiella pneumoniae isolate KPC 354 infected in human at 2 g administered as 4 hrs infusion every 8 hrs. The format is functional.
A short description of assay [26]: fT>MIC in Klebsiella pneumoniae isolate KPC 361 infected in human at 1 g administered as 4 hrs infusion every 8 hrs. The format is functional.
Assay [27] relates to Klebsiella pneumoniae. The assay can be described thus: Antimicrobial activity against Klebsiella pneumoniae isolate KPC 354 by broth microdilution method. The format is functional. An outline of the steps: as §4
Assay [28] deals with Klebsiella pneumoniae. The assay can be described thus: Antimicrobial activity against Klebsiella pneumoniae isolate KPC 360 by Etest. Format: functional. An outline of the steps:
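Clinical KPC-producing isolate stored at −80°C in double-strength skim milk and subcultured twice on blood agar (5% sheep blood) at 35°C before testing. Etest strip MIC read per manufacturer's interpretation, run in triplicate, modal value reported; quality control strain PSA 27853 included.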

The subject of assay [29] is Klebsiella pneumoniae. The assay can be described thus: Antimicrobial activity against Klebsiella pneumoniae isolate KPC 356 by broth microdilution method. The format is functional. An outline of the steps:
as §4

Assay [30] in a line: fT>MIC in Klebsiella pneumoniae isolate KPC 360 infected in human at 2 g administered as 4 hrs infusion every 8 hrs. Format: functional.
The test system of assay [31] is Klebsiella pneumoniae. The assay can be described thus: Antimicrobial activity against Klebsiella pneumoniae isolate KPC 356 in immunocompetent mouse thigh infection model assessed as reduction in bacterial load in mouse thigh at 2 g after 24 hrs. Format: functional, Thigh muscle. An outline of the steps: as §2
Assay [32] in a line: fT>MIC in Klebsiella pneumoniae isolate KPC 360 infected in human at 1 g administered as 4 hrs infusion every 8 hrs. Format: functional.
The nature of assay [33]: fT>MIC in Klebsiella pneumoniae isolate KPC 356 infected in human at 2 g administered as 4 hrs infusion every 8 hrs. Format: functional.
A short description of assay [34]: fT>MIC in Klebsiella pneumoniae isolate KPC 357 infected in human at 2 g administered as 4 hrs infusion every 8 hrs. The format is functional.
The subject of assay [35] is Klebsiella pneumoniae. The assay can be described thus: Antimicrobial activity against Klebsiella pneumoniae isolate KPC 361 by Etest. The format is functional. In outline: as §3
Assay [36] in a line: fT>MIC in Klebsiella pneumoniae isolate KPC 359 infected in human at 1 g administered as 4 hrs infusion every 8 hrs. Format: functional.
Assay [37] deals with Klebsiella pneumoniae. The assay can be described thus: Antimicrobial activity against Klebsiella pneumoniae isolate KPC 359 by Etest. Format: functional. An outline of the steps: as §3
Assay [38] has as its system Klebsiella pneumoniae. The assay can be described thus: Antimicrobial activity against Klebsiella pneumoniae isolate KPC 357 by broth microdilution method. Format: functional. An outline of the steps: as §4
Assay [39] in a line: fT>MIC in Klebsiella pneumoniae isolate KPC 354 infected in human at 1 g administered as 4 hrs infusion every 8 hrs. Format: functional.
Assay [40] concerns Klebsiella pneumoniae. The assay can be described thus: Antimicrobial activity against Klebsiella pneumoniae isolate KPC 354 in immunocompetent mouse thigh infection model assessed as reduction in bacterial load in mouse thigh at 1 g after 24 hrs. Format: functional, Thigh muscle. An outline of the steps: as §2
The subject of assay [41] is Klebsiella pneumoniae. The assay can be described thus: Antimicrobial activity against Klebsiella pneumoniae. The format is functional.

Structures are written as SMILES. Values after ≈ are worked out from the molar mass of the structure shown. Active and inactive are the calls of the source. The rule behind the calls is not given here.

`C[C@@H](O)[C@H]1C(=O)N2C(C(=O)O)=C(S[C@@H]3CN[C@H](CNS(N)(=O)=O)C3)[C@H](C)[C@H]12` [DORIPENEM]: the result with Klebsiella pneumoniae [1] was Active. The log10cfu worked out at 1 in the assay with Klebsiella pneumoniae [2]; 1 in the assay with Klebsiella pneumoniae [4]; 0.02 in the assay with Klebsiella pneumoniae [8]; 1 with Klebsiella pneumoniae [11]; 0.02 in the assay with Klebsiella pneumoniae [15]; 0.02 in the assay on Klebsiella pneumoniae [19]. Moreover, the log10cfu with Klebsiella pneumoniae [20] is on record as 0.02; in the assay with Klebsiella pneumoniae [31] it was 1; in the assay with Klebsiella pneumoniae [40] it was 1. Also, the “fT>MIC” value in assay [3] was 52.5%; in assay [5], 0%; in [6], 52.5%; in assay [9], 52.5%; in [17] it was 70%; in [21] it was 82.5%. Moreover, the “fT>MIC” value in assay [25] was 82.5%; in [26] it was 0%; in [30], 52.5%; in assay [32], 0%; in [33], 70%; in [34], 70%. Also, the “fT>MIC” value in [36] is given as 0%; in [39] it was 70%. In addition, the minimal inhibitory concentration (MIC) with Klebsiella pneumoniae [7] came out at 4 µg/mL (≈ 9.51 µM); in the assay on Klebsiella pneumoniae [10], 4 µg/mL (≈ 9.51 µM); with Klebsiella pneumoniae [13], 16 µg/mL (≈ 38 µM); against Klebsiella pneumoniae [14] it was 16 µg/mL (≈ 38 µM); against Klebsiella pneumoniae [16], 6 µg/mL (≈ 14.3 µM); in the assay with Klebsiella pneumoniae [22] it was 12 µg/mL (≈ 28.5 µM). In addition, the MIC against Klebsiella pneumoniae [23] is 32 µg/mL (≈ 76.1 µM); in the assay on Klebsiella pneumoniae [24], 3 µg/mL (≈ 7.13 µM); in the assay on Klebsiella pneumoniae [27], 4 µg/mL (≈ 9.51 µM); against Klebsiella pneumoniae [28], 16 µg/mL (≈ 38 µM); against Klebsiella pneumoniae [29], 8 µg/mL (≈ 19 µM); with Klebsiella pneumoniae [35], more than 32 µg/mL. Further, the MIC with Klebsiella pneumoniae [37] is more than 32 µg/mL; with Klebsiella pneumoniae [38], 8 µg/mL (≈ 19 µM). In addition, the outcome in the assay on Klebsiella pneumoniae [12] and with Klebsiella pneumoniae [18] was inactive.

In the assay with Klebsiella pneumoniae [41], `C[C@@H](O)[C@H]1C(=O)N2C(C(=O)O)=C(S[C@@H]3CN[C@H](C(=O)N(C)C)C3)[C@H](C)[C@H]12` [MEROPENEM] showed an MIC of 2 µg/mL (≈ 5.22 µM).

The MIC is the least concentration at which growth counts as inhibited. Higher therefore signals a less susceptible organism.

For the origin of these results see ChEMBL document CHEMBL1649333, “In vivo efficacy of simulated human dosing regimens of prolonged-infusion doripenem against carbapenemase- producing Klebsiella pneumoniae” (2010).
